Laboratory results published in ChEMBL document CHEMBL1147839, “New highly hydrosoluble and not self-aggregated perylene derivatives with three and four polar side-chains as G-quadruplex telomere targeting agents and telomerase inhibitors” (Bioorg Med Chem Lett, 2007).

Key:
Homo sapiens [1] = organism: Homo sapiens; assay: Inhibition of human telomerase at 2 uM after 2 hrs by TRAP assay
How it was run: (§1)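 Modified TRAP with TSG4 substrate primer (0.4 μM) and 50 μM dNTPs in TRAP buffer (pH 8.3, 1.5 mM MgCl2, 68 mM KCl, 0.05% Tween 20, 1 mM EGTA). The mix was heated 90 C 10 min, then iced. Drug was preincubated 2 h at 30 C. SKN-Be neuroblastoma cell extract was added for 30 min at 30 C, then phenol/chloroform extraction. PCR (30 cycles) used 32P-TSG4, CXext primer and Taq. Runs done at least three independent times.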

Homo sapiens [2] = organism: Homo sapiens; assay: Inhibition of human telomerase at 5 uM after 2 hrs by TRAP assay; how it was run: as §1
Homo sapiens [3] = organism: Homo sapiens; assay: Inhibition of human telomerase at 10 uM after 2 hrs by TRAP assay; how it was run: as §1
Homo sapiens [4] = organism: Homo sapiens; assay: Inhibition of human telomerase at 20 uM after 2 hrs by TRAP assay; how it was run: as §1

Row | SMILES | inhibition (Homo sapiens [1]) | inhibition (Homo sapiens [2]) | inhibition (Homo sapiens [3]) | inhibition (Homo sapiens [4])
1 | CN(C)CCCNc1cc2c3c(ccc4c5c(Br)cc6c7c(ccc(c1c34)c75)C(=O)N(CCCN(C)C)C6=O)C(=O)N(CCCN(C)C)C2=O | 18% | 49% | 55% | 59%
2 | CN(C)CCCNc1cc2c3c(ccc4c5c(NCCCN(C)C)cc6c7c(ccc(c1c34)c75)C(=O)N(CCCN(C)C)C6=O)C(=O)N(CCCN(C)C)C2=O | 8% | 41% | 54% | 54%
3 | CN(C)CCCNc1cc2c3c(cc(NCCCN(C)C)c4c5ccc6c7c(ccc(c1c34)c75)C(=O)N(CCCN(C)C)C6=O)C(=O)N(CCCN(C)C)C2=O | 12% | 47% | 56% | 59%
4 | CN(C)CCCNc1cc2c3c(ccc4c5ccc6c7c(ccc(c1c34)c75)C(=O)N(CCCN(C)C)C6=O)C(=O)N(CCCN(C)C)C2=O | 24% | 39% | 57% | 59%
